{"source": "paper PMC8204328", "about": "(ACS Pharmacology & Translational Science, 2021)", "key": {"lean wild-type mice": {"system": "lean wild-type mice", "assay": "Upper GI motility", "assay_type": "in vivo, mouse", "summary_of_the_method": "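Upper gastrointestinal motility by charcoal transit in lean wild-type mice. The CB1R agonist ACEA is given intraperitoneally at 10 mg/kg, with or without test compound. Test compound is also given without agonist to assess motility alone.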"}, "mice [1]": {"system": "mice", "assay": "Hyperambulatory activity in drug-naïve mice", "assay_type": "in vivo, mouse", "conditions": "single oral 3 mg/kg, βArr2-KO mice and wild-type littermates"}, "mice [2]": {"system": "mice", "assay": "Elevated plus maze test", "assay_type": "in vivo, mouse", "summary_of_the_method": "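The elevated plus maze scores anxiety-like behavior in male wild-type mice after acute oral dosing or 28 days of daily oral dosing with test compound or reference antagonist. Mean ± SEM of 4–6 independent experiments.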"}, "[3]": {"conditions": "acute oral 3 mg/kg, male wild-type mice; cited from earlier work"}, "hCB1R": {"target": "hCB1R (Homo sapiens, UniProt P21554)", "sequence (P21554 whole entry)": "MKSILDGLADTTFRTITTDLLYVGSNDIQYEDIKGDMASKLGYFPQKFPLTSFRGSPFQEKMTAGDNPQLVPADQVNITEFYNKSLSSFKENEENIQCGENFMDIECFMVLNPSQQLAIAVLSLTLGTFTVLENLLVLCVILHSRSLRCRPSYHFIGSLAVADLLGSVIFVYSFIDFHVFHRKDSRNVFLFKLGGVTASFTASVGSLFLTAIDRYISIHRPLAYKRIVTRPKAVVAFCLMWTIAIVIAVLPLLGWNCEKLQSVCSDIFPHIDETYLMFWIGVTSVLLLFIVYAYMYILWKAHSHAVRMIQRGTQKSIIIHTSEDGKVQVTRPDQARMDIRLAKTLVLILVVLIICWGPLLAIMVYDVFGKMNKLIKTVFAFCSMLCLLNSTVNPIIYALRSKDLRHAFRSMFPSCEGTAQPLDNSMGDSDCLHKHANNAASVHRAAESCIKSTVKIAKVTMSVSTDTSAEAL", "assay_type": "cell-based"}, "[4]": {"system": "C2C12 mouse muscle myotubes", "assay": "Insulin-induced Akt-2 phosphorylation in C2C12 myotubes", "assay_type": "cell-based", "conditions": "100 nM insulin; CP-55940 5 μM", "summary_of_the_method": "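Cultured C2C12 mouse muscle myotubes, mock- or βArr2-siRNA-transfected, exposed to 100 nM insulin with or without the CB1R agonist CP-55940 (5 μM) and test compound (100 nM). Akt phosphorylation by Western blot, β-actin loading control, densitometry quantification; each treatment in duplicate cell aliquots.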"}, "[5]": {"system": "M384S, I105A and M109A mutant hCB1R", "assay": "CP55,940-induced βArr2 recruitment in HEK cells expressing mutant hCB1R", "assay_type": "cell-based, human", "conditions": "mutations M384S"}}, "data": [{"compound": "Cc1c(C(=O)NN2CCCCC2)nn(-c2ccc(Cl)cc2Cl)c1-c1ccc(Cl)cc1", "note": "[rimonabant]", "values": [{"measurement": "upper GI motility in the absence of CB1R agonist (in vivo inverse agonism)", "setting": "lean wild-type mice; MRI-1891 3 and 10 mg/kg", "value": "similar"}, {"measurement": "hyperambulatory activity", "setting": "mice [1]", "value": "similar, long-lasting hyperambulatory activity"}, {"measurement": "anxiogenic behavior, elevated plus maze", "setting": "mice [2]; acute oral, MRI-1891 up to 30 mg/kg, rimonabant 3 mg/kg", "value": "highly anxiogenic"}, {"measurement": "anxiogenic behavior, elevated plus maze", "setting": "mice [2]; chronic 28 days, MRI-1891 1 and 10 mg/kg/day, rimonabant 3 mg/kg/day", "value": "induced strong anxiety"}, {"measurement": "anxiogenic response, elevated plus maze", "setting": "mice [2]; single oral 3 mg/kg, βArr2-KO mice and wild-type littermates", "value": "identical, strong anxiogenic responses in both strains"}]}, {"compound": "CN=C(NS(=O)(=O)c1ccc(Cl)cc1)N1C[C@H](c2ccccc2)C(c2ccc(Cl)cc2)=N1", "note": "[ibipinabant]", "values": [{"measurement": "brain/plasma ratio", "setting": "[3]", "value": 22, "unit": "%"}, {"measurement": "bias (G/βArr)", "setting": "hCB1R", "value": "≈ 2"}]}, {"compound": "CCCCC/C=C\\C/C=C\\C/C=C\\C/C=C\\CCCC(=O)NCCCl", "note": "[ACEA, arachidonoyl chloroethylamine]", "values": [{"measurement": "inhibition of upper GI motility", "setting": "lean wild-type mice; 10 mg/kg intraperitoneal, lean wild-type mice", "value": 60, "unit": "%"}, {"measurement": "inhibition of upper GI motility, wild-type versus βArr2-KO mice", "setting": "lean wild-type mice; ACEA alone", "value": "to the same extent"}]}, {"compound": "CCCCCCC(C)(C)c1ccc([C@@H]2C[C@H](O)CC[C@H]2CCCO)c(O)c1", "note": "[CP-55940]", "values": [{"measurement": "effect on insulin-induced Akt-2 phosphorylation", "setting": "[4]", "value": "significantly inhibited"}, {"measurement": "CP-55940-induced βArr2 recruitment at mutant hCB1R", "setting": "[5]", "value": "suppression"}]}]}
